Sampled rows, rich in hits. Any-hit rate of the full collection: about 2.5%.
TRPC4 potent: allosteric potentiators of mouse TRPC4 channel | Q9QUQ5 | HEK293 TRPC4beta/mu-opioid, DAMGO EC20, Fluo-4 Ca2+ flux; hits give high values | B-score at 10 µM | 0.42% of 310,000 active;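 active means B-score of calcium response area above 5 SD of library B-scores, with initial fluorescence ratio within 5 SD of library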
Pemphigus Ab inh: human desmoglein-3 autoantibody binding inhibition; DSG3-coupled beads, scFv-anti-DSG3-GFP binding, flow cytometry; hits give low values; AID 588358; 0.48% of 310,000 active; binding (percent of control), % at 10 µM;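 active means binding more than 3 SD below its plate's average and above zero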;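 further: hits lower antibody fragment binding to DSG3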
TRPC4 act: TRPC4 (mouse) channel activation; 0.49% of 310,000 active; B-score at 10 µM; AID 2237; HEK293 TRPC4beta/mu-opioid, Fluo4 calcium fluorescence; hits give high values; Q9QUQ5;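 active means B-score above 5 SD of library B-scores, and initial fluorescence ratio not above library mean plus 5 SD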;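 further: positive B-score marks a calcium rise read as TRPC4 activation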
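System – HEK293 cells stably co-expressing mouse TRPC4beta and mu-opioid receptor · Signal – Fluo4 calcium-sensitive dye fluorescence, kinetic, 1 Hz baseline · Benchmarks – buffer (low) and maximal DAMGO (high) · Read-out – B score of integrated fluorescence ratio per well · Incubation – dye loading 45 min room temperature, 110 s kinetic read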
TRPC6 inh: inhibitors of mouse TRPC6 channel | Q61143 | HEK293-TRPC6, membrane potential dye, ACh-evoked depolarization; hits give low values | B-score at 10 µM | 1.1% of 310,000 active;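 active means B-score under library mean minus 3 SD, initial fluorescence not abnormally high, positive integrated signal ratio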;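 further: B-score derived from integrated fluorescence ratio over the kinetic read; more negative B-score means stronger inhibition of depolarization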
Target sequence (Q61143 whole entry, looked up): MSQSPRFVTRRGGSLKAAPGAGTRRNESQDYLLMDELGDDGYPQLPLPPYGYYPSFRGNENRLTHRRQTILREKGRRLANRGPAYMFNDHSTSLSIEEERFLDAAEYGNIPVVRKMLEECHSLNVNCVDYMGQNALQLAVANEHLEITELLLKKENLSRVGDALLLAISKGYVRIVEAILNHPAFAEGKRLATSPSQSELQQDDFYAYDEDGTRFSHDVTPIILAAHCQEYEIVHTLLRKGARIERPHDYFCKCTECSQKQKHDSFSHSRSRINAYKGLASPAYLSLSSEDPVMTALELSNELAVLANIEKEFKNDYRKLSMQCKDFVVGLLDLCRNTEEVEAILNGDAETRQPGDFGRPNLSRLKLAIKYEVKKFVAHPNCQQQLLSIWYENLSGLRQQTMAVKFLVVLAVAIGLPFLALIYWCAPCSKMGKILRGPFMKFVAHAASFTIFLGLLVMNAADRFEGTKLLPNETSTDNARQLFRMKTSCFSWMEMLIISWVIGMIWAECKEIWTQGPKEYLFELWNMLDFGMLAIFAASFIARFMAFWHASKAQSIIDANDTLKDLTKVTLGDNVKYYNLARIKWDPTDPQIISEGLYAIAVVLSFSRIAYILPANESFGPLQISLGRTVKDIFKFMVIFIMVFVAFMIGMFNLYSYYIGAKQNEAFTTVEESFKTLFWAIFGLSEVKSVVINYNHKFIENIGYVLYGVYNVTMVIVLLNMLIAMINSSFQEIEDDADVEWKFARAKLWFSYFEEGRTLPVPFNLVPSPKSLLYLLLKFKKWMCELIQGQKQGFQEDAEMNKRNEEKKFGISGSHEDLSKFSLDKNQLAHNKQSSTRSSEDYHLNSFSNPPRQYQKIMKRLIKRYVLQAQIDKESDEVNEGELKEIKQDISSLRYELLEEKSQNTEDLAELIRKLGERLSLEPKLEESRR
TRPC4 inh: TRPC4 (mouse) channel inhibition; 0.39% of 300,000 active; HEK293 TRPC4beta/mu-opioid, DAMGO-evoked Fluo4 calcium flux; hits give low values; B-score at 10 µM;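 active means B-score over 3 SD under the library average, no early fluorescence shift, positive overall ratio signal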
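Material: HEK293 cells with stable TRPC4beta plus mu-opioid receptor expression; probe or stimulus: DAMGO in two steps, submaximal then maximal; technique: Fluo4 calcium fluorescence by kinetic imaging, 5 s 1 Hz baseline; measure: integrated fluorescence ratio relative to baseline, converted to per-well B score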
TRPC6 act: mouse TRPC6 channel activation; 0.13% of 310,000 active; Q61143; HEK293-TRPC6 membrane potential dye fluorescence; hits give high values; AID 2550; B-score at 10 µM;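 active means B-score of the integrated fluorescence ratio above library mean plus 3 SD, and starting fluorescence ratio within library mean plus 5 SD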;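 further: higher score means more depolarization so channel activation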
Of the large screens only hits and unclear results are named; the others gave an inactive call; ! = not confirmed by another sample.

COc1ccc(CN2CCN(c3nc4ccccc4s3)CC2)cc1	TRPC4 potent 23
O=[N+]([O-])c1ccccc1S(=O)(=O)Nc1cccnc1	none
Cc1c(NC(=O)Nc2ccc(F)cc2F)c(=O)n(-c2ccccc2)n1C	none (no result: Pemphigus Ab inh)
CN(C)C(CNC(=O)CNC(=O)c1ccc2ccccc2c1)c1ccccc1 (configuration not stated)	none
O=C(NCCN1CCCC1)c1ccc2c(=O)n(CCc3ccccc3)c(=O)[nH]c2c1	TRPC4 potent 12
CC(=O)N(Cc1c(C)nn(-c2ccccc2)c1Cl)c1ccc(Cl)cc1	none (no result: Pemphigus Ab inh)
CC1CC(C)CN(CCCNC(=O)C2CCCN(c3ncnc4c3nc3n4CCCCC3)C2)C1 (configuration not stated)	TRPC4 potent 18 (no result: Pemphigus Ab inh)
COc1ccc(CNc2nc3ccccc3n2Cc2ccccc2)cc1OC	none
COc1cc(C(=O)Nc2cc(-c3cn4cccnc4n3)ccc2C)cc(OC)c1OC	none
CC1CC(C)CN(CCCNS(=O)(=O)c2ccc3c(c2)oc(=O)n3C)C1 (configuration not stated)	TRPC4 act 49
CC1=C(C(=O)OCc2ccccc2)C(c2ccccc2[N+](=O)[O-])NC(=O)N1C (configuration not stated)	none
CC(C)Cc1nc(N2CCN(C(=O)C(C)C)CC2)c(C#N)c2c1CCC2	TRPC4 potent 25
CCOC(=O)C1=C(C)N(CCC(=O)O)C(=O)NC1c1ccccc1Cl (configuration not stated)	none
CCOC(=O)C1(CCOc2ccccc2)CCN(Cc2ccc(OC)c(O)c2)CC1	TRPC4 act 84
Cc1ccc(NC(=O)NNC(=O)C2CCN(Cc3ccc(F)cc3Cl)CC2)cc1	Pemphigus Ab inh 50.1
COc1ccc(Cn2ccnc2SCC(=O)Nc2ccc(F)cc2F)cc1	none (no result: TRPC4 potent, TRPC4 act, TRPC6 inh, TRPC4 inh, TRPC6 act)
N=c1n(CCO)c2ccccc2n1Cc1ccc(Cl)cc1	TRPC4 inh -6
CC(C)c1ccc(C2C3CSCC=C3C(C#N)=C(N)C2(C#N)C#N)cc1 (configuration not stated)	TRPC4 potent 23 (no result: Pemphigus Ab inh)
CCOc1ccccc1NC(=O)CSc1nnc(CNC(=O)c2cccs2)o1	none
CC1CCN(c2nc(N3CCCCC3)nc(N3CCCCC3)n2)CC1	none
Cc1ncsc1CCOC(=O)c1cccc([N+](=O)[O-])c1	TRPC4 inh -6!
CNCCCCOc1ccccc1-c1ccccc1	TRPC4 act 52
CCCc1nc2ccccc2[nH]1	none
CCCC(=O)Nc1nc(C)c(-c2csc(Nc3cc(OC)ccc3OC)n2)s1	none
O=C1C=C(NCc2ccc3c(c2)OCO3)CC(c2ccccc2)C1 (configuration not stated)	none (no result: Pemphigus Ab inh)
CCCN1CCC(=O)N([C@H](COc2ccccc2)Cc2ccccc2)CC1	none (no result: TRPC4 inh)
CC1(C)CC(=O)C2=C(C1)NC(=S)C(C#N)C21CCCCC1 (configuration not stated)	none
CC(=O)Nc1cccc(C(=O)OC(C(=O)c2ccc(C)cc2)c2ccccc2)c1 (configuration not stated)	TRPC4 potent 17
CC(Cl)C(=O)Nc1cc(C(F)(F)F)ccc1N1CCOCC1 (configuration not stated)	none
OC(CNc1ncnc2sccc12)c1ccccc1 (configuration not stated)	none (no result: Pemphigus Ab inh)
CCc1ccc(S(=O)(=O)/N=C2\C=C(NS(=O)(=O)c3ccccc3)C(=O)c3ccccc32)cc1	Pemphigus Ab inh 49.3
Cc1cc(N)c(C)c([N+](=O)[O-])c1C	none
Cc1nn2c(N3CCN(C)CC3)c3c(nc2c1-c1ccccc1)CCCC3	TRPC4 potent 28
Cc1ccc(SC[C@H](Cc2ccccc2)N2CCN(CC(C)C)CCC2=O)cc1	TRPC4 act 47 (no result: TRPC4 inh)
CCOC(=O)CN1C(=O)/C(=C/c2ccccc2Br)Oc2ccccc21	Pemphigus Ab inh -3.0
CCOC(=O)CCCCCN1C(=O)c2cccc3cccc(c23)C1=O	none
Cc1cc(F)ccc1S(=O)(=O)N1CCCOC1CNC(=O)C(=O)NCc1ccncc1 (configuration not stated)	none
CC(C)=C1SC(N2CCN(c3cccc(C(F)(F)F)c3)CC2)=NC1=O	Pemphigus Ab inh 42
CC(C)CNC(=O)c1ccccc1NC(=O)CN(c1ccccc1)S(=O)(=O)N(C)C	Pemphigus Ab inh 53.6
Cc1cc(C)c(C)c(S(=O)(=O)N2CCN(CC(=O)Nc3ccc([N+](=O)[O-])cc3)CC2)c1C	Pemphigus Ab inh 60
O=c1[nH]c(=O)n2c(c1-c1ccccc1)OC(CBr)C2 (configuration not stated)	none (no result: TRPC4 potent, TRPC4 act, TRPC6 inh, TRPC4 inh, TRPC6 act)
CN(C)c1ccc(C=C2SC(=S)NC2=O)cc1	none (no result: TRPC4 potent, TRPC4 act, TRPC6 inh, TRPC4 inh, TRPC6 act)
O=C(O)c1cccc(S(=O)(=O)N2CCC(n3nnc4cc(C(F)(F)F)ccc43)CC2)c1	none
C=CCc1ccccc1OCC(O)CN1CCN(c2ccccc2F)CC1 (configuration not stated)	none
Cc1ccc(/C=N/NC(=O)C2CCN(Cc3ccc(F)cc3Cl)CC2)o1	none
COc1cc(C(=O)NCC2CCCO2)ccc1OCc1ccc(Cl)cc1 (configuration not stated)	none (no result: TRPC4 potent, TRPC4 act, TRPC6 inh, TRPC4 inh, TRPC6 act)
O=C(NCc1ccccc1)C1=C[C@H](c2ccc3c(c2)OCO3)C[C@H](OCc2ccc(CO)cc2)O1	TRPC4 act 211, TRPC4 inh -6
Cc1onc(-c2ccccc2)c1C(=O)NNC(=S)NC(=O)/C=C/c1ccccc1	TRPC4 act 59, TRPC4 inh -7
CNC(=O)CSc1nc2cc(S(=O)(=O)Nc3ccc(OC)cc3)ccc2o1	Pemphigus Ab inh -4.7
O=C(OCC(=O)N1CCCc2ccccc21)c1cccc(S(=O)(=O)N2CCc3ccccc32)c1	none
Cc1[nH]c2ccc(C(=O)OC(C)C(=O)N(C)c3ccccc3)cc2c1C (configuration not stated)	TRPC4 inh -7
COc1ccc(S(=O)(=O)NCC2CCCO2)cc1NC(=O)c1ccc(Cl)cc1 (configuration not stated)	none
O=C(C1CCN(S(=O)(=O)c2cnc[nH]2)CC1)N(CCc1ccccc1)Cc1ccccc1	none
Cc1cccn2c(CNCCc3ccccn3)c(C(=O)N3CCOCC3)nc12	TRPC4 act 171
C/C(=C\c1ccccc1F)C(=O)c1c(C)cc(C)[nH]c1=O	none
COc1ccc(C2=NN(C(=O)c3ccccc3)C(c3ccc(OC)c(OC)c3)C2)c(O)c1 (configuration not stated)	TRPC4 inh -7
CCc1ccc(/C=C2\SC(=S)N(CCCC(=O)Nc3cc(C)on3)C2=O)cc1	none (no result: TRPC4 potent, TRPC4 act, TRPC6 inh, TRPC4 inh, TRPC6 act)
Cc1cccc(NC2=NCC(=O)N2Cc2cccs2)c1	none

Source: PubChem
